Compound activity (PubChem BioAssay)
The list is not random: actives were taken first. Their share in the collection is about 27%.
Cav32 inh – blocks human Cav3.2 T-type calcium channel; hit rate 4% among 100,000; AID 449739; B-score at 10 µM; Cav3.2-expressing cells, Fluo-4 calcium fluorescence FDSS; hits give low values;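 active = single-dose well whose peak fluorescence ratio is a statistical outlier from its plate by either plate-standardised score or position-corrected B-score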
CYP2C9 act – increases human cytochrome P450 2C9 activity; recombinant CYP2C9, luciferin-H conversion, luminescence; hits give high values; factor 1 = untreated enzyme, 0 = blocked; activation factor at 5 µM; hit rate 1.4% among 96,000;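 active = activation factor of 2 or more for CYP2C9 at a 5 µM dose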
CYP2C19 activ – activators of human cytochrome P450 2C19; P33261; recombinant CYP2C19, luciferin-H EGE luminescence; hits give high values; 0 = fully inhibited enzyme, 1 = untreated enzyme; activation factor at 5 µM; 96,000 tested, under 10 active;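 active = activation factor of at least 2 at 5 µM in the primary screen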
CYP2C9 inhib – human CYP2C9 inhibition; P11712; CYP2C9 Supersomes, luciferin-H conversion, luminescence; inhibition, % at 5 µM; hit rate 20% among 96,000; AID 777;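 active = blocking of liver enzyme CYP2C9 beyond about 50% at 5 µM, limit read from the data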
CYP2C19 inh – inhibitors of human CYP2C19 | P33261 | CYP2C19 Supersomes, luciferin-H EGE luminescence, 30 min | inhibition, % at 5 µM | hit rate 21% among 96,000;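 active = CYP2C19 inhibition above a set limit at 5 µM in the primary screen, cut at about 50% in these data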
HIV Rev-RRE inh – HIV Rev-RRE protein-RNA interaction inhibition. Rev peptide-RRE RNA binding, FRET. AID 704. hit rate 0.79% among 97,000. inhibition, % at 8 µM;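 active = inhibition above the screen-wide mean plus 3 SD, cut at about 35% in these data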
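assay system = Cy5-tagged RRE RNA duplex with fluorescein-tagged Rev peptide | incubation = 5 + 15 min at 25 °C | also added = labelled Rev peptide | measure = % inhibition of FRET ratio versus controls | benchmarks = DMSO wells as 0% and neomycin B wells as 100% inhibition | measured by = FRET fluorescence readout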
Numbers stand for hits; . = inactive; / = not tested or not shown.

SMILES | Cav32 inh | CYP2C9 act | CYP2C19 activ | CYP2C9 inhib | CYP2C19 inh | HIV Rev-RRE inh
Cc1nn2c(-c3ccc(Cl)cc3Cl)nnc2s1 | . | . | . | . | 52 | .
CCOC(=O)c1nn(-c2ccc(Br)cc2)cc1C(=O)c1cccc2ccccc12 | . | . | . | . | . | .
CCOC(=O)CSc1nc(C)cc(C)c1C#N | . | . | . | . | . | .
COC(=O)CNC(=O)c1c(-c2c(Cl)cccc2Cl)noc1C | . | . | . | 58.3 | . | .
C[C@@H]1CC=C[C@H]2[C@H]1C(=O)N(Cc1ccccc1)[C@H]2c1ccc(F)c(/C=C/c2ccccc2)c1 | . | / | / | / | / | /
Cc1ccc(OC(=O)COc2ccccc2)c(-n2nc3ccccc3n2)c1 | . | . | . | . | . | .
COc1ccccc1OCCNC(=O)c1ccccc1C | . | . | . | . | . | .
Cc1ccc(NC(=O)CN2CCC(C(=O)c3ccc4c(c3)OCCO4)CC2)cc1 | . | . | . | . | 85 | .
COc1ccc(OC)c(C(=O)CN2C(=O)NC(C)(c3ccccc3)C2=O)c1 (stereo unspecified) | . | 2 | . | . | 99 | .
CCn1cc(C(=O)NCc2cccc(F)c2)c(=O)c2cc(F)c(N3CCN(C(=O)c4ccco4)CC3)cc21 | . | . | . | 84 | . | .
COc1ccc(CCNC(=O)CN2CCN(c3ccccc3Cl)CC2)cc1 | . | . | . | . | . | .
O=C(NC1CCCCC1)N1CCN(C(=O)c2ccco2)CC1 | . | . | . | . | . | .
CCOC(=O)c1[nH]c(COC(=O)C2CC(=O)N(Cc3ccccc3)C2)c(C(=O)OCC)c1C (stereo unspecified) | . | . | . | 60 | . | .
COc1ccc(CN2CN(c3ccc(Cl)cc3)C(=O)N(n3cnnc3)C2)cc1 | . | . | . | . | . | .
COc1ccc(CC(C)N2CCN(c3cccc(C(F)(F)F)c3)CC2)cc1OC (stereo unspecified) | . | . | . | . | . | .
CC(C)(C)[C@H]1C=C(C(=O)Nc2ccccc2)O[C@@H](OCCCCO)C1 | . | / | / | / | / | /
CCNc1nc2nonc2nc1NCC | . | 2.6 | . | . | . | .
Cc1nn(C)c(C)c1S(=O)(=O)Nc1ccc2c(c1)OCO2 | . | . | . | . | 80.8 | .
COc1ccc(-c2noc(CN(C(=O)c3cccs3)C(C)C)n2)cc1 | . | . | . | 68 | . | .
Cc1nc2ccccc2cc1OCc1ccc(Cl)cc1 | . | . | . | . | . | .
COc1ccc(NC(=O)Cn2nc(C(F)(F)F)c3c2CCCC3)cc1OC | . | / | / | / | / | .
Cn1cccc1Cc1nnc(SCC(=O)Nc2ccc3c(c2)OCCO3)n1CCc1ccccc1 | -10.7 | . | . | . | . | .
CCCN(CCC)S(=O)(=O)c1ccc(NC(=O)Cc2cccs2)cc1 | . | . | . | 84.2 | 50.0 | .
CCN(CC)CCCNC(=O)c1cc(-c2ccc(Cl)c(Cl)c2)on1 | . | . | . | . | . | .
COc1ccc(NC(=O)CNS(=O)(=O)c2ccccc2)cc1Cl | . | . | . | . | 63 | .
SMILES | Cav32 inh | CYP2C9 act | CYP2C19 activ | CYP2C9 inhib | CYP2C19 inh | HIV Rev-RRE inh
CC1Cc2ccccc2N1C(=O)CSC1=NCCS1 (stereo unspecified) | . | . | . | . | . | .
COc1ccc(C2/C=C\CN(Cc3ccc(N(C)C)cc3)CC(=O)N2Cc2ccc(F)cc2)cc1 (stereo unspecified) | . | / | / | / | / | /
O=C(Nc1ccccc1N1CCN(C(=O)c2ccccc2)CC1)c1cc(Br)ccc1Cl | . | . | . | 81.8 | 71.3 | .
Cc1cc(N2CCCCC2)nc(SCc2ccc(C#N)cc2)n1 | . | . | . | 63 | . | .
Cc1cc(C)nc(Nc2n[nH]c(-c3ccccc3Br)n2)n1 | . | . | . | 74.4 | . | .
COC(=O)C(C)Sc1nnc(Cc2cc(=O)[nH]c(=O)[nH]2)n1-c1ccc(OC)cc1 (stereo unspecified) | . | . | . | . | . | .
COC(=O)C[C@H]1c2cc(C(F)(F)F)ccc2S(=O)(=O)N1C(C)(C)C | . | / | / | / | / | /
CN1CCc2nc(SCc3ccc(C(C)(C)C)cc3)c(C#N)cc2C1 | . | . | . | . | . | .
CCOC(=O)CC(=O)CSc1nnc(Cn2c(=O)sc3ccccc32)n1C | . | . | . | . | . | .
COc1cc2[nH]c(=O)n(CCCCCC(=O)NCCCN3CCC(C)CC3)c(=O)c2cc1OC | . | / | / | / | / | .
CCn1c(SCC(=O)N2CCCc3ccccc32)nnc1-c1ccoc1C | . | / | / | / | / | .
